In ChEMBL document CHEMBL2417400, “Discovery of a novel 5-carbonyl-1H-imidazole-4-carboxamide class of inhibitors of the HIV-1 integrase-LEDGF/p75 interaction” (Bioorg Med Chem, 2013):

Key:
[1] = biological target: T1, Human immunodeficiency virus type 1 integrase (Human immunodeficiency virus 1, UniProt Q7ZJM1); assay: Inhibition of recombinant His6-tagged HIV-1 integrase 3' strand transfer activity
[2] = tested on: Human immunodeficiency virus 1; assay: Antiviral activity against HIV1 infected in human MT4 cells assessed as virus-induced cytopathic effect by MTT assay; type: functional, organism-based; details: Human immunodeficiency virus 1, MT4
[3] = Cytotoxicity against human MT4 cells; type: cell-based
[4] = biological target: T1, Human immunodeficiency virus type 1 integrase; assay: Inhibition of recombinant His6-tagged HIV-1 integrase 3' processing activity
[5] = Inhibition of recombinant His6-tagged HIV-1 integrase binding to FLAG-tagged LEDGF/p75 (unknown origin) interaction expressed in Escherichia coli BL21(DE3) treated 30 mins before LEDGF/p75 addition measured after 60 mins by AlphaScreen assay
Outline: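 His6-IN (300 nM final) with compound for 30 min at 4 °C. FLAG-LEDGF/p75 (300 nM final) added for 60 min at 4 °C. Ni-chelate donor and anti-FLAG acceptor beads added, 1 h at 30 °C, light exposure minimized. Acceptor emission read. IC50 is the 50% inhibition of the interaction.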

[6] = Inhibition of recombinant His6-tagged HIV-1 integrase binding to FLAG-tagged LEDGF/p75 (unknown origin) interaction expressed in Escherichia coli BL21(DE3) at 20 uM treated 30 mins before LEDGF/p75 addition measured after 60 mins by quench assay
Outline: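 Emission-quench counter-screen run like the IN–LEDGF/p75 AlphaScreen, with FLAG-tagged GST (500 nM final) instead of both proteins. Same buffer, Ni-chelate donor and anti-FLAG acceptor beads, 1 h at 30 °C, acceptor emission read. Reported as percent inhibition at a single compound concentration.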

T1 sequence (Q7ZJM1 whole entry): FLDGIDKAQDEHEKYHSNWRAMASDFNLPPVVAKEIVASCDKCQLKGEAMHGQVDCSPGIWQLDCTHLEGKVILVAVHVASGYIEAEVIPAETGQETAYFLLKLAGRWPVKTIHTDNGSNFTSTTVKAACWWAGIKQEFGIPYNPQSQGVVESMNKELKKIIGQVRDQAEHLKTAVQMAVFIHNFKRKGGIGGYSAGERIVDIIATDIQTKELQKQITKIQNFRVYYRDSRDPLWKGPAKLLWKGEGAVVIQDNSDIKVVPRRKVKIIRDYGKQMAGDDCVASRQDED

| SMILES | IC50 [1] | IC50 [4] | IC50 [5] | inhibition [6] | EC50 [2] | CC50 [3] |
| --- | --- | --- | --- | --- | --- | --- |
| O=C(Nc1ccccn1)c1nc[nH]c1C(=O)N1CCNCC1 | > 20 µM | > 20 µM | > 20 µM | < 50% | > 20 µM | > 20 µM |
| Cc1ccc(NC(=O)c2[nH]cnc2C(=O)NN)cc1 | > 20 µM | > 20 µM | 16 µM | < 50% | > 20 µM | > 20 µM |
| O=C(Nc1ccccc1O)c1nc[nH]c1C(=O)N1CCOCC1 | > 20 µM | > 20 µM | > 20 µM | < 50% | > 20 µM | > 20 µM |
| O=C(Nc1ccccn1)c1nc[nH]c1C(=O)N1CCOCC1 | > 20 µM | > 20 µM | > 20 µM | < 50% | > 20 µM | > 20 µM |
| CNC(=O)c1[nH]cnc1C(=O)Nc1ccccn1 | > 20 µM | > 20 µM | > 20 µM | < 50% | > 20 µM | > 20 µM |
| O=C(Nc1ccccn1)c1nc[nH]c1C(=O)N1CCC(O)CC1 | > 20 µM | > 20 µM | > 20 µM | < 50% | > 20 µM | > 20 µM |
| NNC(=O)c1[nH]cnc1C(=O)Nc1ccccn1 | > 20 µM | > 20 µM | 0.4 µM | < 50% | > 20 µM | > 20 µM |
| Nc1ccc(NC(=O)c2nc[nH]c2C(=O)O)cc1 | > 20 µM | > 20 µM | 1 µM | < 50% | > 20 µM | > 20 µM |

Continued, in another order:

| IC50 [1] | IC50 [4] | IC50 [5] | inhibition [6] | SMILES | EC50 [2] | CC50 [3] |
| --- | --- | --- | --- | --- | --- | --- |
| > 20 µM | > 20 µM | 13 µM | < 50% | O=C(Nc1ccccn1)c1nc[nH]c1C(=O)O | > 20 µM | > 20 µM |
| > 20 µM | > 20 µM | > 20 µM | < 50% | COC(=O)c1[nH]cnc1C(=O)Nc1ccc(F)cc1 | > 20 µM | > 20 µM |
| > 20 µM | > 20 µM | 5.3 µM | < 50% | O=C(Nc1ccc([N+](=O)[O-])cc1)c1nc[nH]c1C(=O)O | > 20 µM | > 20 µM |
| > 20 µM | > 20 µM | 6 µM | < 50% | O=C(Nc1ccccc1)c1nc[nH]c1C(=O)O | > 20 µM | > 20 µM |
| > 20 µM | > 20 µM | > 20 µM | < 50% | O=C(Nc1ccccc1O)c1nc[nH]c1C(=O)N1CCNCC1 | > 20 µM | > 20 µM |
| > 20 µM | > 20 µM | 10 µM | < 50% | O=C(Nc1ccc(F)cc1)c1nc[nH]c1C(=O)O | > 20 µM | > 20 µM |
| > 20 µM | > 20 µM | > 20 µM | < 50% | O=C(NCc1ccc(F)cc1)c1nc[nH]c1C(=O)O | > 20 µM | > 20 µM |
| > 20 µM | > 20 µM | > 20 µM | < 50% | O=C(Nc1ccccc1O)c1nc[nH]c1C(=O)N1CCC(O)CC1 | > 20 µM | > 20 µM |
